Calls of active or inactive are those of the source. No cut-off for these calls is given here.
How the values were obtained:
Format in all cases: functional, cell-based
P2Y purinoceptor 2 [1] = molecular target: T1, P2Y purinoceptor 2 (Homo sapiens, UniProt P41231); assay: Agonist activity at human P2Y2 receptor expressed in human 1321N1 cells assessed as stimulation of PLC-induced [3H]inositol phosphate production at 100 uM after 30 mins by scintillation counting relative to UTP
Method in brief: (§1)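 Retrovirally generated stable 1321N1 lines labelled 16 h with 1.0 μCi [3H]myo-inositol in inositol-free DMEM. Analogues at 100 μM, 30 min at 37°C in Hepes pH 7.3/HBSS with LiCl. Total [3H]inositol phosphates taken by formic acid extraction and Dowex anion exchange, then scintillation counting. P2Y2 and P2Y4 responses expressed as % of 100 nM UTP; P2Y6 as % of 1 μM UDP. Mean ± S.E.M., ≥3 experiments.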

P2Y purinoceptor 2 [2] = molecular target: T1, P2Y purinoceptor 2; assay: Agonist activity at human P2Y2 receptor expressed in human 1321N1 cells assessed as stimulation of PLC-induced [3H]inositol phosphate production after 30 mins by scintillation counting
Method in brief: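 Stable 1321N1 astrocytoma lines made by retroviral expression of the receptor. Cells plated 20,000/well two days ahead and labelled 16 h in serum-free, inositol-free DMEM with 1.0 μCi [3H]myo-inositol. Agonist added in HBSS with 100 mM Hepes pH 7.3 (five-fold stock) and 50 mM LiCl, 30 min at 37°C. Stopped with cold 50 mM formic acid, neutralized, Dowex columns. EC50 by non-linear regression, triplicates, ≥3 experiments.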

[3] = molecular target: P2Y purinoceptor 6 (Homo sapiens) (UniProt Q15077); assay: Agonist activity at human P2Y6 receptor expressed in human 1321N1 cells assessed as stimulation of PLC-induced [3H]inositol phosphate production at 100 uM after 30 mins by scintillation counting; method in brief: as §1
Chain of P2Y purinoceptor 6 (Homo sapiens) (Q15077 whole entry): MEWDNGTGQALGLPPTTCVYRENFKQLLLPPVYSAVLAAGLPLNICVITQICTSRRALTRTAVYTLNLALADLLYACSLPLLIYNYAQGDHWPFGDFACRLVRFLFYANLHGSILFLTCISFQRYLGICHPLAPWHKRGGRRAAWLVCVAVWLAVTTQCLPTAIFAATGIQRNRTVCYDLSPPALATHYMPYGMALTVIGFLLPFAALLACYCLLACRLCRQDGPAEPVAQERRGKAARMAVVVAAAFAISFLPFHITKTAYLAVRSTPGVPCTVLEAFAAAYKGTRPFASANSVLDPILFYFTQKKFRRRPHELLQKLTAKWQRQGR

[4] = molecular target: P2Y purinoceptor 4 (Homo sapiens) (UniProt P51582); assay: Agonist activity at human P2Y4 receptor expressed in human 1321N1 cells assessed as stimulation of PLC-induced [3H]inositol phosphate production at 100 uM after 30 mins by scintillation counting; method in brief: as §1
Chain of P2Y purinoceptor 4 (Homo sapiens) (P51582 whole entry): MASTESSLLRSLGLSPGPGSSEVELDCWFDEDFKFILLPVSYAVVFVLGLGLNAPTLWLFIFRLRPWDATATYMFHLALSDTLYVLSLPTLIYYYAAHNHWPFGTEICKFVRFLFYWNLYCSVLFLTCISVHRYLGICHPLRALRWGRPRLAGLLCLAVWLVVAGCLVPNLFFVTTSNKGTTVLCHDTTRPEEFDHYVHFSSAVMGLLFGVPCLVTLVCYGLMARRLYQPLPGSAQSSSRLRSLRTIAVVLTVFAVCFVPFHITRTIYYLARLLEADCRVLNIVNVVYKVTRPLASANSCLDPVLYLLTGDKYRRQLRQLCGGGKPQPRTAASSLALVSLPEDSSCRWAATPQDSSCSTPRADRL

T1 sequence (P41231 whole entry): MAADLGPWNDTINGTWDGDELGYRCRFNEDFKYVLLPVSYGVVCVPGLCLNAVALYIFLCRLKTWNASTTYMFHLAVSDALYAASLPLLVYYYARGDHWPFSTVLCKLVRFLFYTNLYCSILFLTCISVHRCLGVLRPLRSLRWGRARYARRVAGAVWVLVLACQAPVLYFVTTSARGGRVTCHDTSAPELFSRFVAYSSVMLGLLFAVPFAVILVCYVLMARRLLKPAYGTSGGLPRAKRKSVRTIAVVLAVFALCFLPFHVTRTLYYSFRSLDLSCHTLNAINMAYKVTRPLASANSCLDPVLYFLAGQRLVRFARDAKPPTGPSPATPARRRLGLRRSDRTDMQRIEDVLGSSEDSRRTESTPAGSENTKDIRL

| Emax (P2Y purinoceptor 2 [1]) | EC50 (P2Y purinoceptor 2 [2]) | Activity [3] | Activity [4] | SMILES |
| --- | --- | --- | --- | --- |
| 19% | > 20 µM | inactive | inactive | O=c1ccn([C@@H]2O[C@H](OCP(=O)(O)O)[C@@H](O)[C@H]2O)c(=O)[nH]1 |
| – | 0.02 µM | – | – | O=c1ccn([C@@H]2O[C@H](COP(=O)(O)OP(=O)(O)OP(=O)(O)O)[C@@H](O)[C@H]2O)c(=O)[nH]1 [URIDINE TRIPHOSPHATE] |
| 9% | > 20 µM | inactive | inactive | O=c1ccn([C@@H]2O[C@H](CCP(=O)(O)O)[C@@H](O)[C@H]2Cl)c(=O)[nH]1 |
| 43% | 0.4 µM | inactive | inactive | O=c1[nH]c(=O)n([C@@H]2O[C@H](CCP(=O)(O)O)[C@@H](O)[C@H]2O)cc1-c1ccc(F)cc1 |
| 45% | 0.7 µM | inactive | inactive | O=c1[nH]c(=O)n([C@@H]2O[C@H](CCP(=O)(O)O)[C@@H](O)[C@H]2O)cc1-c1ccco1 |
| 41% | 3.1 µM | inactive | inactive | O=c1[nH]c(=O)n([C@@H]2O[C@H](CCP(=O)(O)O)[C@@H](O)[C@H]2O)cc1/C=C/c1ccccc1 |
| 53% | 1.5 µM | inactive | inactive | O=c1[nH]c(=O)n([C@@H]2O[C@H](CCP(=O)(O)O)[C@@H](O)[C@H]2O)cc1-c1ccccc1 |

Continued, molecule first:

| SMILES | Emax (P2Y purinoceptor 2 [1]) | EC50 (P2Y purinoceptor 2 [2]) | Activity [3] | Activity [4] |
| --- | --- | --- | --- | --- |
| Cc1ccc(-c2cn([C@@H]3O[C@H](CCP(=O)(O)O)[C@@H](O)[C@H]3O)c(=O)[nH]c2=O)cc1 | 41% | 1 µM | inactive | inactive |
| O=c1ccn([C@H]2[C@H](O)[C@H](O)[C@]3(CCP(=O)(O)O)C[C@H]23)c(=O)[nH]1 | – | 4 µM | – | – |
| O=c1[nH]c(=O)n([C@@H]2O[C@H](CCP(=O)(O)O)[C@@H](O)[C@H]2O)cc1-c1csc2ccccc12 | 45% | > 20 µM | inactive | inactive |
| O=c1ccn([C@@H]2O[C@H](COP(=O)(O)OP(=O)(O)O)[C@@H](O)[C@H]2O)c(=O)[nH]1 | – | – | inactive | – |
| O=c1ccn([C@@H]2O[C@H](CCP(=O)(O)O)[C@@H](O)[C@H]2O)c(=O)[nH]1 | 32% | 5.1 µM | – | – |
| O=c1[nH]c(=O)n([C@@H]2O[C@H](CCP(=O)(O)O)[C@@H](O)[C@H]2O)cc1-c1ccc2ccccc2c1 | 54% | 2.1 µM | inactive | inactive |
| N[C@@H]1[C@H](O)[C@@H](CCP(=O)(O)O)O[C@H]1n1ccc(=O)[nH]c1=O | 9% | > 20 µM | inactive | inactive |
| O=c1[nH]c(=O)n([C@@H]2O[C@H](CCP(=O)(O)O)[C@@H](O)[C@H]2O)cc1-c1cccs1 | 35% | 0.5 µM | inactive | inactive |

Source: ChEMBL document CHEMBL1955746, “Synthesis and P2Y₂ receptor agonist activities of uridine 5'-phosphonate analogues” (Bioorg Med Chem, 2012)
